Test results from ChEMBL document CHEMBL3120111, “Bilirubin and related tetrapyrroles inhibit food-borne mutagenesis: a mechanism for antigenotoxic action against a model epoxide” (J Nat Prod, 2013).
Active and inactive are the calls of the source. The calls are words filed in the database; no cut-off is given here.

Experiments:
Salmonella typhimurium [1] = test: Mutagenic activity in Salmonella typhimurium TA98 mutagenesis preincubated at 0.5 umol/plate for 25 mins by Ames test in presence of S9 liver homogenate relative to aflatoxin B1; format: toxicity, organism-based, Liver S9 fraction; settings: salmonella enterica subsp. enterica serovar typhimurium
Salmonella typhimurium [2] = test: Antimutagenic activity against PhIP-induced Salmonella typhimurium TA98 mutagenesis preincubated at 0.01 to 10 umol/plate for 25 mins by Ames test in presence of S9 liver homogenate relative to control; format: functional, organism-based; settings: Salmonella enterica subsp. enterica serovar Typhimurium, Liver S9 fraction
Salmonella typhimurium [3] = test: Antimutagenic activity against PhIP-induced Salmonella typhimurium TA98 mutagenesis assessed as reduction in His+ revertants after 48 hrs by microscopy in presence of S9 liver homogenate; format: functional, organism-based; settings: Salmonella enterica subsp. enterica serovar Typhimurium, Liver S9 fraction
Outline: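 Ames preincubation in TA98 with rat liver S9 mix (Aroclor 1254-induced, with NADP and glucose-6-phosphate). PhIP was 0.1×10^-7 mol/plate in DMSO; tetrapyrroles were in DMSO at 0.01–2 µmol/plate (bilirubin 0.01–0.75). Preincubation 25 min at 37 °C with shaking, then top agar on minimal glucose plates for 48 h at 37 °C. His+ revertants counted manually after microscopic lawn check. Triplicate plates, repeated independently.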

Salmonella typhimurium [4] = test: Antimutagenic activity against PhIP-induced Salmonella typhimurium TA98 mutagenesis preincubated at 0.5 umol/plate for 25 mins by Ames test in presence of S9 liver homogenate relative to control; format: functional, organism-based; settings: Salmonella enterica subsp. enterica serovar Typhimurium, Liver S9 fraction
Outline: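 IP0.5 is the percent inhibition of PhIP-positive-control revertants (0.1×10^-7 mol/plate PhIP, TA98, with S9) at 0.5 µmol/plate tetrapyrrole. It was derived from dose-response data in the 25 min preincubation plate assay, with 48 h incubation at 37 °C. Three positive-control plates and six solvent-control plates per test.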

Compound: C=CC1=C(C)/C(=C/C2=NC(=C\c3[nH]c(/C=C4\NC(=O)C(C)=C4C=C)c(C)c3CCC(=O)O)/C(CCC(=O)O)=C2C)NC1=O [BILIVERDIN]
- Activity (Salmonella typhimurium [1]): 363%
- Activity (Salmonella typhimurium [2]): Active
- Activity (Salmonella typhimurium [3]): Active
- inhibition (Salmonella typhimurium [4]): 78%

Compound: CCC1=C(C)[C@H](CC2=N/C(=C\c3[nH]c(C[C@@H]4N=C(O)C(C)=C4CC)c(C)c3CCC(=O)O)C(CCC(=O)O)=C2C)N=C1O
- Activity (Salmonella typhimurium [2]): Active
- inhibition (Salmonella typhimurium [4]): 48%

Compound: C=CC1=C(C)/C(=C\c2[nH]c(Cc3[nH]c(/C=C4/NC(=O)C(C)=C4C=C)c(C)c3CCC(=O)OC)c(CCC(=O)OC)c2C)NC1=O
- inhibition (Salmonella typhimurium [4]): 68%

Compound: CC[C@H]1[C@H](Cc2[nH]c(/C=C3\N=C(C[C@@H]4NC(=O)[C@H](CC)[C@H]4C)C(C)=C3CCC(=O)O)c(CCC(=O)O)c2C)NC(=O)[C@@H]1C
- Activity (Salmonella typhimurium [2]): Active
- inhibition (Salmonella typhimurium [4]): 57%

Compound: C=CC1=C(C)/C(=C/C2=NC(=C\c3[nH]c(/C=C4/NC(=O)C(C)=C4C=C)c(C)c3CCC(=O)OC)/C(CCC(=O)OC)=C2C)NC1=O
- Activity (Salmonella typhimurium [2]): Active
- Activity (Salmonella typhimurium [3]): Active
- inhibition (Salmonella typhimurium [4]): 55%

Compound: C=CC1=C(C)/C(=C/c2[nH]c(Cc3[nH]c(/C=C4\NC(=O)C(C)=C4C=C)c(C)c3CCC(=O)NCCS(=O)(=O)O)c(CCC(=O)NCCS(=O)(=O)O)c2C)NC1=O [BILIRUBIN DITAURATE]
- Activity (Salmonella typhimurium [1]): 268%
- inhibition (Salmonella typhimurium [4]): 64%

Compound: C=CC1=C(C)/C(=C/c2[nH]c(Cc3[nH]c(/C=C4\NC(=O)C(C)=C4C=C)c(C)c3CCC(=O)O)c(CCC(=O)O)c2C)NC1=O [BILIRUBIN]
- Activity (Salmonella typhimurium [1]): 352%
- inhibition (Salmonella typhimurium [4]): 82%

Compound: C=CC1=C(C)c2cc3[nH]c(cc4nc(cc5[nH]c(cc1n2)c(C)c5CCC(=O)O)C(CCC(=O)O)=C4C)c(C)c3C=C
- inhibition (Salmonella typhimurium [4]): 97%
